# According to ChEMBL document CHEMBL1137980, “Rationale, design, and synthesis of novel phenyl imidazoles as opioid receptor agonists for gastrointestinal disorders” (J Med Chem, 2004):
# pEC50, pKi: −log10 of the molar value. Residues, ends and D or L forms follow the SMILES beside them.
# Legend:
# [1] = biological target: Opioid receptors; mu & delta (Rattus norvegicus) (UniProt P33533+P33535); test: Selectivity for mu 1 and delta 1 opioid receptors; assay type: protein assay
# [2] = biological target: Delta-type opioid receptor (Homo sapiens, UniProt P41143); test: Inhibition of delta opioid receptor mediated GTPgammaS binding to CHO cell membranes; assay type: functional
# Delta-type opioid receptor (Homo sapiens, UniProt P41143), sequence (P41143 whole entry): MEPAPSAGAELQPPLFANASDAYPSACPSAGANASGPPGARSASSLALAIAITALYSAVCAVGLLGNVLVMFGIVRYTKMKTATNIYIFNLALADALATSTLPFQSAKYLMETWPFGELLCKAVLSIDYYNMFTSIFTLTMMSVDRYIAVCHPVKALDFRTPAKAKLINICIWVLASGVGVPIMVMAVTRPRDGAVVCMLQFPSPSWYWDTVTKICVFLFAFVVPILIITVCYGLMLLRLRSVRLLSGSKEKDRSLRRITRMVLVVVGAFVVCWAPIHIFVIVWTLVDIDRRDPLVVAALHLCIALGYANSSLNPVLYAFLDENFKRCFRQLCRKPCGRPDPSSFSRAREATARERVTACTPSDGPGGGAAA
# Outline: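 Purchased CHO-hδ cell membranes at 10 µg/mL, coupled to SPA beads at 5 mg/mL. Incubated with 0.5 nM [35S]GTPγS and 50 µM GDP in 50 mM HEPES pH 7.6 with 5 mM MgCl2, 100 mM NaCl, 1 mM DTT and 1 mM EDTA. Increasing agonist concentrations stimulated binding. Basal binding measured without agonist; nonspecific binding with 10 µM unlabeled GTPγS.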
# [3] = biological target: Mu-type opioid receptor (Cavia porcellus, UniProt P97266); test: Inhibition of mu opioid receptor mediated GTPgammaS binding to CHO cell membranes; assay type: functional
# Mu-type opioid receptor (Cavia porcellus, UniProt P97266), sequence (P97266 whole entry): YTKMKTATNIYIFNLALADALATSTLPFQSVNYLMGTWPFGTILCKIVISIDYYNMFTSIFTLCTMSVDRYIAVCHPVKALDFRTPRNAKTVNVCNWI
# [4] = biological target: Delta-type opioid receptor (Rattus norvegicus, UniProt P33533); test: Binding affinity for delta opioid receptor of rat brain
# Delta-type opioid receptor (Rattus norvegicus, UniProt P33533), sequence (P33533 whole entry): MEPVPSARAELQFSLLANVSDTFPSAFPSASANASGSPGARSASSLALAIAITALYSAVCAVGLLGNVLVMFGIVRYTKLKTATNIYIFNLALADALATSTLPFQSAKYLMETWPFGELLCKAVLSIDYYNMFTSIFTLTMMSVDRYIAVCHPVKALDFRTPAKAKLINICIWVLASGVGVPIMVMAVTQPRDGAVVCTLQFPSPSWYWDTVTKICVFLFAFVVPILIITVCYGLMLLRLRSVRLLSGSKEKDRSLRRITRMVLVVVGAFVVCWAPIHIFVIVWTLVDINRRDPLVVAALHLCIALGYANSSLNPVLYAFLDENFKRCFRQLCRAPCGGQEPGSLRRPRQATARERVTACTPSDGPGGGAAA
# Outline: (§1)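 Male Wistar rat forebrain membranes in 50 mM Tris HCl pH 7.4 with 5 mM MgCl2. Incubated 2.5 h at 25 °C with ~4 nM [3H]DPDPE (δ) or ~0.8 nM [3H]DAMGO (μ). Filtered, rinsed with 10 mM HEPES pH 7.4 and counted by liquid scintillation. Ki derived from a range of test concentrations; single-concentration data expressed as % inhibition of specific binding.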
# [5] = biological target: Mu-type opioid receptor (Rattus norvegicus, UniProt P33535); test: Binding affinity for Mu opioid receptor of rat brain; outline: as §1
# Mu-type opioid receptor (Rattus norvegicus, UniProt P33535), sequence (P33535 whole entry): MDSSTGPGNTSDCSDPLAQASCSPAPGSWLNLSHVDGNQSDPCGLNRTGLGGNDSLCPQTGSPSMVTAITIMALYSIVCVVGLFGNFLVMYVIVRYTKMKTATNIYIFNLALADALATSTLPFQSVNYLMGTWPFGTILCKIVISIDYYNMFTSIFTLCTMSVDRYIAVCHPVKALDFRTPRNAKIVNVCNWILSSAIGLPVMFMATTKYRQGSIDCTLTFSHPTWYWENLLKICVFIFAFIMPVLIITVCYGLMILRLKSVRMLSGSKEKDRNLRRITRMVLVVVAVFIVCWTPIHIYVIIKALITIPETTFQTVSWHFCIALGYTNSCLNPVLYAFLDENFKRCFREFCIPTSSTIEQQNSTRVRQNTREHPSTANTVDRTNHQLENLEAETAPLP
# [6] = tested on: Mus musculus; test: Percent inhibition of mouse abdominal constriction at a dose of 10 ug upon intracerebro ventricular administration; assay type: functional, Abdomen
# Outline: (§2)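 Male CD1 mice (18–40 g), n = 10 per group, dosed sc (10 mL/kg volume) or icv. Then challenged ip with acetylcholine bromide dissolved in distilled water (5.5 mg/kg as printed), given at 0.20 mL/20 g.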
# [7] = tested on: Mus musculus; test: Percent inhibition of mouse abdominal constriction at a dose of 100 mg/kg when administered subcutaneously; assay type: functional; conditions: Abdomen, sc, route subcutaneous; outline: as §2
# [8] = tested on: Mus musculus; test: Percent inhibition of mouse abdominal constriction at a dose of 100 ug upon intracerebro ventricular administration; assay type: functional, Abdomen; outline: as §2
# [9] = biological target: Kappa-type opioid receptor (Cavia porcellus, UniProt P41144); test: Binding affinity for kappa opioid receptor of guinea pig cerebellum; assay type: tissue-based
# Kappa-type opioid receptor (Cavia porcellus, UniProt P41144), sequence (P41144 whole entry): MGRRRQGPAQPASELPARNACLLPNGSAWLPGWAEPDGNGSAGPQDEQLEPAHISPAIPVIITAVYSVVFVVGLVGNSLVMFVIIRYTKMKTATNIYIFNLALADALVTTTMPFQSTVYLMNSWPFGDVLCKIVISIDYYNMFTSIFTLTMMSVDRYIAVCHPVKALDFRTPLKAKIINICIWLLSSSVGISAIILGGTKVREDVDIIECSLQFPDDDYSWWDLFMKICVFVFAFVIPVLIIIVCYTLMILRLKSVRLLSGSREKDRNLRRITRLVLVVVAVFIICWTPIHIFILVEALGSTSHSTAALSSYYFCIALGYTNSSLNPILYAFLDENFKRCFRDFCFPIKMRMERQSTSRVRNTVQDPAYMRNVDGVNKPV
# [10] = biological target: Kappa-type opioid receptor (Homo sapiens, UniProt P41145); test: Inhibition of rabbit vas deferens contractions; assay type: functional, Oryctolagus cuniculus; conditions: target entry is the homologue from another species
# Kappa-type opioid receptor (Homo sapiens, UniProt P41145), sequence (P41145 whole entry): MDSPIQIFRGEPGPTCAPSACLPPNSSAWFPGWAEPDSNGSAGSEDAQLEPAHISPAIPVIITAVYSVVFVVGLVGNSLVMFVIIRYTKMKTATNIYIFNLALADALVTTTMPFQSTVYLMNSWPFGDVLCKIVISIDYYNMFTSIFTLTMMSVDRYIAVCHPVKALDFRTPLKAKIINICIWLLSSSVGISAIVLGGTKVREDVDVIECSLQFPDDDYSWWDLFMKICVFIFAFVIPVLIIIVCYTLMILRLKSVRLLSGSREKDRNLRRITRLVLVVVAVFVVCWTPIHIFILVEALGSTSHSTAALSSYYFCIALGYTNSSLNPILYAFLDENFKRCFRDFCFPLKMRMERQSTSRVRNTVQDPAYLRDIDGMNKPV
# Outline: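 κ functional study run on rabbit vas deferens tissue.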
# Opioid receptors; mu & delta (Rattus norvegicus), sequence (P33533 whole entry, looked up): as the sequence (P33533 whole entry) above
# Opioid receptors; mu & delta (Rattus norvegicus), sequence (P33535 whole entry, looked up): as the sequence (P33535 whole entry) above
Compound,Selectivity [1],pEC50 [2],pEC50 [3],pKi [4],pKi [5],further results
N[C@@H](Cc1ccc(O)cc1)C(=O)N1Cc2ccccc2C[C@H]1C(=O)NCCc1ccccc1 (HELM PEPTIDE1{Y.[Tic].[c1ccc(CCN[*:1])cc1]}$$$$V2.0),13,7.09,5.67,8.28,7.16,–
Cc1[nH]c([C@@H]2Cc3ccccc3CN2C(=O)[C@@H](N)Cc2ccc(O)cc2)nc1-c1ccccc1 (stereo in doubt; 4c) [listing 1 of 2 here],75,–,–,–,–,–
Cc1[nH]c([C@@H]2CCCCN2C(=O)[C@@H](N)Cc2ccc(O)cc2)nc1-c1ccccc1,0.1,6.27,6.82,7.67,8.82,–
Cc1[nH]c([C@@H]2Cc3ccccc3CN2C(=O)[C@@H](N)Cc2ccc(O)cc2)nc1-c1ccccc1 (stereo in doubt; 4c) [listing 2 of 2 here],–,8.85,< 5.00,9.52,7.68,–
Cc1[nH]c([C@@H]2Cc3ccccc3CN2C(=O)[C@@H](N)Cc2ccc(O)cc2)nc1-c1ccccc1 (stereo in doubt) [listing 1 of 2 here],4,–,–,–,–,–
N[C@@H](Cc1ccc(O)cc1)C(=O)N1Cc2ccccc2C[C@H]1c1nc2ccccc2[nH]1 [listing 1 of 2 here],> 6,–,–,–,–,–
"N[C@@H](Cc1ccc(O)cc1)C(=O)N1Cc2ccccc2C[C@H]1c1nc2ccccc2[nH]1 (single isomer, unassigned) [listing 1 of 2 here]",–,6.36,–,7.30,< 7.00,–
CCCc1[nH]c([C@@H]2Cc3ccccc3CN2C(=O)[C@@H](N)Cc2ccc(O)cc2)nc1C,> 1,–,–,–,–,–
CN(C)C(=O)C(CCN1CCC(O)(c2ccc(Cl)cc2)CC1)(c1ccccc1)c1ccccc1 [LOPERAMIDE],–,–,7.24,7.30,–,–
N[C@@H](Cc1ccc(O)cc1)C(=O)N1Cc2ccccc2C[C@H]1c1nc2ccccc2[nH]1 [listing 2 of 2 here],–,7.43,< 5.00,7.82,< 7.00,–
CCCc1c[nH]c([C@@H]2Cc3ccccc3N2C(=O)[C@@H](N)CC)n1,–,–,–,< 7.00,< 7.00,–
Cc1[nH]c([C@@H]2CCCN2C(=O)[C@@H](N)Cc2ccc(O)cc2)nc1-c1ccccc1,< 0.02,–,5.89,< 7.00,7.64,–
CCCc1nc([C@@H]2Cc3ccccc3CN2C(=O)[C@@H](N)Cc2ccc(O)cc2)[nH]c1C,–,7.07,–,7.20,< 7.00,–
Cc1[nH]c([C@@H]2Cc3ccccc3CN2C(=O)[C@@H](N)Cc2ccc(O)cc2)nc1-c1ccccc1 (stereo in doubt) [listing 2 of 2 here],–,6.90,–,7.71,7.07,–
N[C@@H](Cc1ccc(O)cc1)C(=O)N1Cc2ccccc2C[C@H]1c1nc(-c2ccccc2)c(Br)[nH]1,–,8.72,< 5.00,9.96,7.94,–
"N[C@@H](Cc1ccc(O)cc1)C(=O)N1Cc2ccccc2C[C@H]1c1nc2ccccc2[nH]1 (single isomer, unassigned) [listing 2 of 2 here]",> 2,–,–,–,–,–
N[C@@H](Cc1ccc(O)cc1)C(=O)N1Cc2ccccc2C[C@H]1c1nc(Br)c(-c2ccccc2)[nH]1,14,–,–,–,–,–
"CCCc1nc([C@@H]2Cc3ccccc3CN2C(=O)[C@@H](N)Cc2ccc(O)cc2)[nH]c1C (single isomer, unassigned)",–,–,–,< 7.00,< 7.00,–
N[C@@H](Cc1ccc(O)cc1)C(=O)N1Cc2ccccc2C[C@H]1c1nc(-c2ccccc2)c[nH]1,63,7.60,5.62,9.05,7.26,Inhibition [6]: 40%; inhibition in vivo at 100 mg/kg [7]: 0%; Inhibition [8]: 100%; pKi [9]: 6.91; pEC50 [10]: < 7.52
